# Test results as given in ChEMBL document CHEMBL1122845, “Inhibitors of blood platelet aggregation. Effects of some 1,2-benzisothiazol-3-ones on platelet responsiveness to adenosine diphosphate and collagen” (J Med Chem, 1985).
# Columns and labels:
# [1] = test system: Cavia porcellus; experiment: Ex vivo inhibition of ADP induced guinea pig platelet aggregation following 0.08 mmol/kg administration.; assay type: functional
# How it was run: (§1)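 Fasted male rats (~200 g) or guinea pigs (~300 g), n=5-10, dosed orally (5 mL/kg) in 1% methylcellulose; methylcellulose alone as control. Killed with CO2 after 2 h. Vena cava blood citrated (102 mM rat, 129 mM guinea pig); PRP adjusted to 800000/µL (rat) or 500000/µL (guinea pig). EC25 for first-phase ADP aggregation (max 8 µM) interpolated from two 2-fold-spaced ADP levels. Dose ratio = treated/control mean EC25; Student's t-test. Some groups tested as pooled PRP.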
# [2] = test system: Cavia porcellus; experiment: The compound was tested ex vivo at a dose of 0.08 mmol/kg or collagen induced platelet aggregation in guinea pig; assay type: functional
# How it was run: (§2)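 Male rats (~200 g) or guinea pigs (~300 g), overnight fasted, n=5-10, received compound orally in 1% methylcellulose (5 mL/kg); vehicle-only controls. After 2 h, CO2 kill and vena cava blood into citrate (102 mM rat, 129 mM guinea pig). PRP set to 800000/µL (rat) or 500000/µL (guinea pig). Collagen EC50 (response of 50 mm; max 50 µg/mL) interpolated from a log plot. Dose ratio = treated/control mean EC50; t-test. Pooled PRP sometimes used.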
# [3] = test system: Rattus norvegicus; experiment: The compound was tested ex vivo at a dose of 0.15 mmol/kg for collagen induced platelet aggregation in rat; assay type: functional; how it was run: as §2
# [4] = test system: Rattus norvegicus; experiment: The compound was tested ex vivo at a dose of 0.15 mmol/kg for ADP induced platelet aggregation in rat; assay type: functional; how it was run: as §1
# [5] = test system: Cavia porcellus; experiment: Ex vivo inhibition of collagen induced guinea pig platelet aggregation following 0.08 mmol/kg administration.; assay type: functional; how it was run: as §2
# [6] = test system: Cavia porcellus; experiment: The compound was tested ex vivo at a dose of 0.04 mmol/kg for collagen induced platelet aggregation in guinea pig; assay type: functional; how it was run: as §2
# [7] = test system: Cavia porcellus; experiment: The compound was tested ex vivo at a dose of 0.04 mmol/kg for ADP induced platelet aggregation in guinea pig; assay type: functional; how it was run: as §1
# [8] = organism: Homo sapiens; experiment: In vitro inhibitory activity against human platelet aggregation in the presence of Adenosine diphosphate; assay type: functional
# How it was run: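 Human citrated PRP, platelet count adjusted to 350000/µL with autologous platelet-poor plasma. 90 µL PRP preincubated 3 min at 37 °C with compound or saline (DMF vehicle where needed), stirred at 1100 rpm. ADP chosen per preparation to give a clear first-phase response (typically 1 µM). Photometric read-out: maximum rise in light transmission within 1 min. IC50 determined.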
# [9] = organism: Homo sapiens; experiment: (§3) In vitro inhibitory activity against human platelet aggregation in the presence of collagen; assay type: functional, organism-based
# [10] = test system: Rattus norvegicus; experiment: The compound was tested ex vivo at a dose of 0.08 mmol/kg for collagen induced platelet aggregation in rat; assay type: functional; how it was run: as §2
# [11] = test system: Rattus norvegicus; experiment: The compound was tested ex vivo at a dose of 0.08 mmol/kg for ADP induced platelet aggregation in rat; assay type: functional; how it was run: as §1
# [12] = test system: Cavia porcellus; experiment: The compound was tested ex vivo fat a dose of 0.15 mmol/kg for collagen induced platelet aggregation in guinea pig; assay type: functional; how it was run: as §2
# [13] = test system: Cavia porcellus; experiment: The compound was tested ex vivo at a dose of 0.15 mmol/kg for ADP induced platelet aggregation in guinea pig; assay type: functional; how it was run: as §1
# [14] = test system: Rattus norvegicus; experiment: The compound was tested ex vivo at a dose of 0.3 mmol/kg for collagen induced platelet aggregation in rat; assay type: functional; how it was run: as §2
# [15] = test system: Rattus norvegicus; experiment: The compound was tested ex vivo at a dose of 0.3 mmol/kg for ADP induced platelet aggregation in rat; assay type: functional; how it was run: as §1
# [16] = organism: Homo sapiens; experiment: as §3; assay type: functional
# How it was run: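 Aggregation measured photometrically in human citrated PRP (350000 platelets/µL, stirred at 1100 rpm). Compound or saline preincubated 3 min at 37 °C. Collagen at a just-maximal level chosen for each sample (typically 0.7-1.4 µg/mL). Maximum increase in light transmission measured. IC50 = concentration giving 50% inhibition.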
# [17] = test system: Cavia porcellus; experiment: The compound was tested at a dose of 0.08 mmol/kg ex vivo for collagen induced platelet aggregation in guinea pig; assay type: functional; how it was run: as §2
# [18] = test system: Cavia porcellus; experiment: The compound was tested ex vivo at a dose of 0.15 mmol/kg for collagen induced platelet aggregation in guinea pig
# [19] = test system: Rattus norvegicus; experiment: The compound was tested at a dose of 0.15 mmol/kg ex vivo for ADP induced platelet aggregation in rat; assay type: functional; how it was run: as §1
# [20] = test system: Rattus norvegicus; experiment: The compound was tested at a dose of 0.15 mmol/kg ex vivo for collagen induced platelet aggregation in rat; assay type: functional; how it was run: as §2
# [21] = test system: Cavia porcellus; experiment: The compound was tested ex vivo at a dose of 0.08 mmol/kg for collagen induced platelet aggregation in guinea pig; assay type: functional; how it was run: as §2
# [22] = test system: Cavia porcellus; experiment: The compound was tested ex vivo at a dose of 0.3 mmol/kg for collagen induced platelet aggregation in guinea pig; assay type: functional; how it was run: as §2
# [23] = test system: Rattus norvegicus; experiment: The compound was tested at a dose of 0.3 mmol/kg ex vivo for collagen induced platelet aggregation in rat; assay type: functional; how it was run: as §2
# [24] = test system: Cavia porcellus; experiment: The compound was tested ex vivo at a dose of 0.15 mmol/kg for collagen induced platelet aggregation in guinea pig; assay type: functional; how it was run: as §2
# [25] = test system: Cavia porcellus; experiment: The compound was tested ex vivo at a dose of 0.3 mmol/kg for ADP induced platelet aggregation in guinea pig; assay type: functional; how it was run: as §1
# [26] = test system: Cavia porcellus; experiment: The compound was tested ex vivo at a dose of 0.08 mmol/kg for ADP induced platelet aggregation in guinea pig; assay type: functional; how it was run: as §1
# [27] = organism: Cavia porcellus; experiment: The compound was tested ex vivo for collagen induced platelet aggregation in guinea pig; assay type: functional; how it was run: as §2
# [28] = organism: Cavia porcellus; experiment: The compound was tested ex vivo for ADP induced platelet aggregation in guinea pig; assay type: functional; how it was run: as §1
smiles,measurement,setting,value
O=c1c2ccccc2sn1CCCCCN1CC2CCC(CC2)C1,Activity,[1],1.2
same,Activity,[2],2.8
CCN(CC)CCn1sc2ccccc2c1=O,Activity,[3],2.6
same,Activity,[4],1.3
O=c1c2ccccc2sn1CCCCN1CCCC1,Activity,[1],1.4
same,Activity,[5],1.9
O=c1c2cc(Cl)c(Cl)cc2sn1CCN1CCCC1,Activity,[3],1.8
same,Activity,[4],1.4
Cc1cc(C)c2c(=O)n(CCN3CCCCC3)sc2c1,Activity,[1],>24
same,Activity,[5],>21
same,Activity,[6],>21
same,Activity,[7],2.1
COc1cc2sn(CCCCN3CC4CCC(CC4)C3)c(=O)c2cc1OC,IC50,[8],99 µM
same,Activity,[1],2.6
same,IC50,[9],16 µM
same,Activity,[10],2.4
same,Activity,[11],1.4
same,Activity,[5],5.4
O=c1c2ccccc2sn1CCN1CC2CCC(CC2)C1,Activity,[12],1.7
same,Activity,[13],1.1
same,Activity,[3],2.2
same,Activity,[4],1.6
CCN(CC)CCn1sc2cc(Cl)c(Cl)cc2c1=O,Activity,[14],6.5
same,Activity,[15],1.2
same,Activity,[3],2.1
same,Activity,[4],0.8
CN(CCn1sc2ccccc2c1=O)c1ccccc1,Activity,[3],1.1
same,Activity,[4],1
O=c1c2ccccc2sn1CCc1ccccn1,IC50,[8],20 µM
same,Activity,[14],0.7
same,IC50,[16],12 µM
O=c1c2cc(Cl)c(Cl)cc2sn1CCc1ccccn1,Activity,[3],1
same,Activity,[4],1
Cc1cc(C)c2c(=O)n(CCCN3CCCCC3)sc2c1,Activity,[1],1.4
same,Activity,[17],6.7
COc1cc(OC)c2c(=O)n(CCN3CCCCC3)sc2c1,Activity,[1],>27
same,Activity,[5],>10
O=c1[nH]sc2ccccc12,IC50,[8],> 200 µM
same,Activity,[14],1
same,IC50,[16],34 µM
COc1cc2sn(CCN3CCCC3)c(=O)c2cc1OC,Activity,[3],1.8
same,Activity,[4],1.1
O=c1c2ccccc2sn1CCN1CCCC1,Activity,[18],13.9
same,Activity,[19],0.9
same,Activity,[13],1.9
same,Activity,[20],2.3
same,IC50,[16],30 µM
COc1cc(OC)c2c(=O)n(CCN3CCCC3)sc2c1,Activity,[1],4.6
same,Activity,[5],>31
O=c1c2cc(Cl)c(Cl)cc2sn1CCN1CCCCC1,Activity,[3],1.5
same,Activity,[4],1.2
COc1cc2sn(CCN3CC4CCC(CC4)C3)c(=O)c2cc1OC,Activity,[21],1.7
same,IC50,[9],110 µM
same,Activity,[22],1.9
same,Activity,[15],1.9
same,Activity,[23],>5.8
same,Activity,[24],1.6
same,Activity,[13],1.3
same,Activity,[25],1
same,Activity,[3],2.9
same,Activity,[4],1.4
same,Activity,[26],1.1
Cc1cc2sn(CCc3ccccn3)c(=O)c2cc1C,collagen EC50 dose ratio (treated/control),[24],0.8
same,Activity,[13],0.9
CCCCCn1sc2ccccc2c1=O,Activity,[14],1.2
O=c1c2ccccc2sn1CCCN1CCCCC1,Activity,[1],3.7
same,Activity,[10],2.4
same,Activity,[11],1
same,Activity,[5],>26
same,IC50,[16],17 µM
COc1cc2sn(CCc3ccccn3)c(=O)c2cc1OC,collagen EC50 dose ratio (treated/control),[24],1.5
same,Activity,[13],1.1
same,Activity,[3],2.8
same,Activity,[4],1.8
O=c1c2ccccc2sn1CCCCN1CCCCC1,Activity,[1],1.1
same,Activity,[5],3.4
CCN(CC)CCn1sc2cc(C)cc(C)c2c1=O.O=S(=O)(O)c1ccc2ccccc2c1,collagen EC50 dose ratio (treated/control),[27],>36
same,Activity,[28],2.8
COc1cc2sn(CCCCc3ccccn3)c(=O)c2cc1OC,collagen EC50 dose ratio (treated/control),[24],2.7
same,Activity,[13],2.4
